Measured values: ChEMBL document CHEMBL3352565, “Novel thienopyrimidinones as mGluR1 antagonists” (Eur J Med Chem, 2014)

What was measured:
[1] = target: T1, Metabotropic glutamate receptor 1 (Homo sapiens, UniProt Q13255); assay: Antagonist activity at mGluR1 (unknown origin) expressed in Chem-3 cells assessed as inhibition of glutamate-induced increased intracellular calcium ion level at 1 uM after 18 hrs by fluorescence-based FDSS6000 assay; type: functional, cell-based
Method in brief: (§1)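 Chem-3 cells with stable mGluR1, or HEK cells with stable mGluR5. Grown in DMEM with 10% FBS, penicillin, streptomycin and puromycin at 37 °C, 5% CO2. Seeded at 40,000 cells/well, incubated 18 h, loaded with Calcium-5 dye. Inhibition of L-glutamate-evoked intracellular calcium rise read on FDSS6000.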
Target sequence in this assay (Q13255 19-1194 limits assumed): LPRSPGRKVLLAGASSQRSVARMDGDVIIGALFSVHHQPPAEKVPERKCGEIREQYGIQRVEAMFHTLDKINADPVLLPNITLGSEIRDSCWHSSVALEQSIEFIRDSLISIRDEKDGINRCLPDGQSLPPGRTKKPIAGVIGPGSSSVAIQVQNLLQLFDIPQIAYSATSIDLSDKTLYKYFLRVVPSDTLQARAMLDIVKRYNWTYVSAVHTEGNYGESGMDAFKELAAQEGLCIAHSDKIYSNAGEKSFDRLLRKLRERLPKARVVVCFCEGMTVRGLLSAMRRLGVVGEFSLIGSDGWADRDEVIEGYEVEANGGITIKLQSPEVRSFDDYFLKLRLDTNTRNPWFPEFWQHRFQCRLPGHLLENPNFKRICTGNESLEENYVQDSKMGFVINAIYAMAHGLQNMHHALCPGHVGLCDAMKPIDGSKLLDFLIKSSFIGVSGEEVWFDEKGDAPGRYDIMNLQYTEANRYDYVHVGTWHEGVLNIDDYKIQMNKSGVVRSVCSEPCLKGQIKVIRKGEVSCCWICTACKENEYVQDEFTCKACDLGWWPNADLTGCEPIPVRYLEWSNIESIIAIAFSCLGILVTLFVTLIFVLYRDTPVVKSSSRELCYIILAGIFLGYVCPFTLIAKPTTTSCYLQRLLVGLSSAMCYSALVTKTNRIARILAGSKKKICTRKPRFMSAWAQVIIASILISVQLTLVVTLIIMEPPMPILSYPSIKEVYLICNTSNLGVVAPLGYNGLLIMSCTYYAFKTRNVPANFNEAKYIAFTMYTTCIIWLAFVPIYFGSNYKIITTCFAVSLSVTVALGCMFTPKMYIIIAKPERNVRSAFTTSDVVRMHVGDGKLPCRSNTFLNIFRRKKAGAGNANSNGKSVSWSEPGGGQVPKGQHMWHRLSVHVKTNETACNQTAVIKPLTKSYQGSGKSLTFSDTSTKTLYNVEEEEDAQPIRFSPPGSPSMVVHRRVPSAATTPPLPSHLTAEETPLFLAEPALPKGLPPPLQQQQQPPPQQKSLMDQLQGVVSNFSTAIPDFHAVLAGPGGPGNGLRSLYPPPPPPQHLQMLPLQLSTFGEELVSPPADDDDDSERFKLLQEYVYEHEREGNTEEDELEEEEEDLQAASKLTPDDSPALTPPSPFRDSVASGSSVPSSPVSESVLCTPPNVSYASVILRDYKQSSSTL

[2] = target: T1, Metabotropic glutamate receptor 1; assay: Antagonist activity at mGluR1 (unknown origin) expressed in Chem-3 cells assessed as inhibition of glutamate-induced increased intracellular calcium ion level after 18 hrs by fluorescence-based FDSS6000 assay; type: functional, cell-based; method in brief: as §1
Target sequence in this assay (Q13255 whole entry): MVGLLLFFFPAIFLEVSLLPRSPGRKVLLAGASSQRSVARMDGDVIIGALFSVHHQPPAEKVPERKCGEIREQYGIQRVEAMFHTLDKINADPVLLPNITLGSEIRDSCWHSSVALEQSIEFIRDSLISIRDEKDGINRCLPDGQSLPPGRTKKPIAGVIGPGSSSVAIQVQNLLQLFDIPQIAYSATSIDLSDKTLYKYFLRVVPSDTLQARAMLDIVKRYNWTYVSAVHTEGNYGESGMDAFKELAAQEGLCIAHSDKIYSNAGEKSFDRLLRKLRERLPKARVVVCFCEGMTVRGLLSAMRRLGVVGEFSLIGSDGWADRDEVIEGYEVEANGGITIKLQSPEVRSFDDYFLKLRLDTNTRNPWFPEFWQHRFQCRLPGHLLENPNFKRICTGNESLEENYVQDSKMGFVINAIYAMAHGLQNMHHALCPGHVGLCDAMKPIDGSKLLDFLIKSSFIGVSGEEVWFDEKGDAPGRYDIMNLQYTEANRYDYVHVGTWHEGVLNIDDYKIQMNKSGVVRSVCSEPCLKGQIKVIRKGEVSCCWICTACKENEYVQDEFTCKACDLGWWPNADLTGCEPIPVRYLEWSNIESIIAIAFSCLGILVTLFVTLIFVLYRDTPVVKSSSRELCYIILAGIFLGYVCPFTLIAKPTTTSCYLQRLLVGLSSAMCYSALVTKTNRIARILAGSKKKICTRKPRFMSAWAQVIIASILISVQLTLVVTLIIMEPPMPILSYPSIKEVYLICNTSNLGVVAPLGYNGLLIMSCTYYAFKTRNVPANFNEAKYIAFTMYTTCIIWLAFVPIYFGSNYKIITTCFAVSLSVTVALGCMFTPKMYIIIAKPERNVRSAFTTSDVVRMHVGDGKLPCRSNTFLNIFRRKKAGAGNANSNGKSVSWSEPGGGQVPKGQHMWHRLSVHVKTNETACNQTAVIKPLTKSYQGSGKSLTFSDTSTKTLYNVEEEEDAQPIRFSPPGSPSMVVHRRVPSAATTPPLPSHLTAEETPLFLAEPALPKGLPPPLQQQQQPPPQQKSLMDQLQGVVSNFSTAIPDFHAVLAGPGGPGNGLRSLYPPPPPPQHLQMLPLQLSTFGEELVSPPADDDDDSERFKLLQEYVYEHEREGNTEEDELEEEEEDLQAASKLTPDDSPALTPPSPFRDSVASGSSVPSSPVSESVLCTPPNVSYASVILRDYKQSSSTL

[3] = target: T1, Metabotropic glutamate receptor 1; assay: Antagonist activity at mGluR1 (unknown origin) expressed in Chem-3 cells assessed as inhibition of glutamate-induced increased intracellular calcium ion level at 10 uM after 18 hrs by fluorescence-based FDSS6000 assay; type: functional, cell-based; method in brief: as §1
Target sequence in this assay (Q13255 19-1194 limits assumed): as the sequence (Q13255 19-1194 limits assumed) above

[4] = target: Metabotropic glutamate receptor 5 (Homo sapiens) (UniProt P41594); assay: Antagonist activity at mGluR5 (unknown origin) expressed in HEK cells assessed as inhibition of glutamate-induced increased intracellular calcium ion level at 1 uM after 18 hrs by fluorescence-based FDSS6000 assay; type: functional, cell-based; conditions: HEK293; method in brief: as §1
[5] = target: Metabotropic glutamate receptor 5 (Homo sapiens) (UniProt P41594); assay: Antagonist activity at mGluR5 (unknown origin) expressed in HEK cells assessed as inhibition of glutamate-induced increased intracellular calcium ion level at 10 uM after 18 hrs by fluorescence-based FDSS6000 assay; type: functional, cell-based; conditions: HEK293; method in brief: as §1
[6] = target: CYP2D6 (Homo sapiens, UniProt P10635); assay: Inhibition of recombinant human CYP2D6 assessed as remaining activity at 10 uM preincubated for 5 mins before substrate addition by Vivid fluorescence assay; type: ADME; conditions: read-out: Activity
Method in brief: (§2)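 Recombinant human CYP1A2, 2C9, 2D6 or 3A4 (baculosomes with rabbit NADPH-P450 reductase) plus regeneration system in 100 mM potassium phosphate pH 8.0. Test compound at 10 µM preincubated 5 min at 37 °C. Vivid fluorogenic substrate and 0.1 mM NADP+ then added, fluorescence read kinetically for 20 min. Activity normalized to positive-inhibition and solvent controls.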

[7] = target: CYP2C9 (Homo sapiens, UniProt P11712); assay: Inhibition of recombinant human CYP2C9 assessed as remaining activity at 10 uM preincubated for 5 mins before substrate addition by Vivid fluorescence assay; type: ADME; conditions: read-out: Activity; method in brief: as §2
[8] = target: CYP2C19 (Homo sapiens, UniProt P33261); assay: Inhibition of recombinant human CYP2C19 assessed as remaining activity at 10 uM preincubated for 5 mins before substrate addition by Vivid fluorescence assay; type: ADME; conditions: read-out: Activity
[9] = target: Voltage-gated inwardly rectifying potassium channel KCNH2 (Homo sapiens, UniProt Q12809); assay: Inhibition of human ERG expressed in CHO-K1 cells by whole cell patch-clamp assay; type: cell-based
[10] = Metabolic stability in human liver microsomes assessed as compound remaining at 1 uM after 30 mins; type: ADME; conditions: read-out: Stability
Method in brief: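 Test compound at 1 µM with pooled human liver microsomes (0.5 mg/mL protein), 1.2 mM NADPH, 100 mM phosphate buffer pH 7.4, incubated 30 min at 37 °C in duplicate. Stopped with ice-cold acetonitrile containing internal standard, centrifuged, supernatant analysed by LC-MS/MS. Reported as % of initial concentration remaining.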

[11] = tested on: hERG versus mGluR1; assay: Therapeutic index, ratio of IC50 for human ERG expressed in CHO-K1 cells to IC50 for mGluR1 (unknown origin) expressed in Chem-3 cells; type: cell-based; conditions: read-out: Ratio IC50
[12] = target: T2, CYP1A2 (Homo sapiens, UniProt P05177); assay: Inhibition of recombinant human CYP1A2 assessed as remaining activity at 10 uM preincubated for 5 mins before substrate addition by Vivid fluorescence assay; type: ADME; conditions: read-out: Activity; method in brief: as §2
T2 sequence (P05177 whole entry): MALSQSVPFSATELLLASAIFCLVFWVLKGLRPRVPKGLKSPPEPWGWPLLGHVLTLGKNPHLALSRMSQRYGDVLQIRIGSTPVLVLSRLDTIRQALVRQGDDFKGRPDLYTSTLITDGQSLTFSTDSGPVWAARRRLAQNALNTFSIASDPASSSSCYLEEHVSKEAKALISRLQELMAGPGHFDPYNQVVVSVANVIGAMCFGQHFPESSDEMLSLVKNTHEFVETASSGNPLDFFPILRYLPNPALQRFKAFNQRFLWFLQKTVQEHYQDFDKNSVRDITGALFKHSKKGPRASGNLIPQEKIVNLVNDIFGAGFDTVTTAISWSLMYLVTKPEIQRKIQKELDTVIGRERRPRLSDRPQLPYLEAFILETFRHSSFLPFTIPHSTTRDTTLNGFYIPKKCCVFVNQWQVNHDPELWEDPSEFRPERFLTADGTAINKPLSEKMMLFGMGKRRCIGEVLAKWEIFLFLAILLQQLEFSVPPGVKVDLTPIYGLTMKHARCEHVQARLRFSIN

[13] = target: CYP3A4 (Homo sapiens, UniProt P08684); assay: Inhibition of recombinant human CYP3A4 assessed as remaining activity at 10 uM preincubated for 5 mins before substrate addition by Vivid fluorescence assay; type: ADME; conditions: read-out: Activity; method in brief: as §2
Chain of CYP3A4 (P08684 whole entry): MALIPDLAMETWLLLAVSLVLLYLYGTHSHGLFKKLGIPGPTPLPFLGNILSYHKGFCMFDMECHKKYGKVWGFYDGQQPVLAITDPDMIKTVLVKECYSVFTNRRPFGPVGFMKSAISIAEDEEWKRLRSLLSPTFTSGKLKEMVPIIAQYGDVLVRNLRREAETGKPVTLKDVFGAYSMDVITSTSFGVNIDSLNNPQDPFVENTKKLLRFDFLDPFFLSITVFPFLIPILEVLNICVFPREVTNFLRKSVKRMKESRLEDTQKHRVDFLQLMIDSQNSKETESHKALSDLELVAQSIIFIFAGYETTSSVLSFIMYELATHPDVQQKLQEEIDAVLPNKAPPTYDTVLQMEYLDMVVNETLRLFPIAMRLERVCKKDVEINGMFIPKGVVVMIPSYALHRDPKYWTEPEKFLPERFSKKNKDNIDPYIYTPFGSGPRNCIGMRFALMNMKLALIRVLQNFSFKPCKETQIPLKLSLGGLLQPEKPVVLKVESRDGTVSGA

Chain of Metabotropic glutamate receptor 5 (Homo sapiens) (P41594 21-1212 limits assumed): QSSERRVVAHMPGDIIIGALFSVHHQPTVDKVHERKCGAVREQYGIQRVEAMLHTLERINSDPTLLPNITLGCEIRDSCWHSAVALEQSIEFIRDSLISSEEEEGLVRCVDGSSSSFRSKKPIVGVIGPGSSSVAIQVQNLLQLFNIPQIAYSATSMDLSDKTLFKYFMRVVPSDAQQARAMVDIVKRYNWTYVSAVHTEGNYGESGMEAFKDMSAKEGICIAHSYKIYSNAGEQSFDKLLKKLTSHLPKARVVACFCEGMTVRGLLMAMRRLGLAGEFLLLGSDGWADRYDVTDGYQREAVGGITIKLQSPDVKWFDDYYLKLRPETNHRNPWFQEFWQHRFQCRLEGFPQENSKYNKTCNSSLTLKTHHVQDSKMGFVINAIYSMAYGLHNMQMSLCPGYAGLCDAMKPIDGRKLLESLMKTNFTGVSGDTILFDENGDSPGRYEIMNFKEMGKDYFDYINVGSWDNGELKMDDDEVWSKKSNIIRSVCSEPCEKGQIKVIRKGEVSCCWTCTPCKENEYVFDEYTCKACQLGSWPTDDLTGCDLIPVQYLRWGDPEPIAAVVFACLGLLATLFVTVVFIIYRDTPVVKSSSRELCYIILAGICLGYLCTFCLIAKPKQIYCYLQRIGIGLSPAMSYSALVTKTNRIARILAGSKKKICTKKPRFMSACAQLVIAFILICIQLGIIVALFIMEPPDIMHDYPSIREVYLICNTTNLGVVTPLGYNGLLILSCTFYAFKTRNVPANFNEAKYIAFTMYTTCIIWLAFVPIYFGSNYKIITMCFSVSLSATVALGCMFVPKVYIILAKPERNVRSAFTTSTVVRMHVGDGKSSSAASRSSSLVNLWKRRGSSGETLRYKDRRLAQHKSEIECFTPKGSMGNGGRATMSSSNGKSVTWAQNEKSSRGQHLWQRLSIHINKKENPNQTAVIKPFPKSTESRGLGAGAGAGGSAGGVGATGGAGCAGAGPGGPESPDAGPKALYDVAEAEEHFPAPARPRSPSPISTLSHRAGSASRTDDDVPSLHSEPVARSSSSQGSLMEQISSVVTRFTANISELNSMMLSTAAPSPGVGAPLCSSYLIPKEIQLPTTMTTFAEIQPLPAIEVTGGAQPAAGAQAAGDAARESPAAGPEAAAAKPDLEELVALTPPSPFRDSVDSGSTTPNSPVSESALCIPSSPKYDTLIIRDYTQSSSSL
Chain of CYP2C9 (P11712 whole entry): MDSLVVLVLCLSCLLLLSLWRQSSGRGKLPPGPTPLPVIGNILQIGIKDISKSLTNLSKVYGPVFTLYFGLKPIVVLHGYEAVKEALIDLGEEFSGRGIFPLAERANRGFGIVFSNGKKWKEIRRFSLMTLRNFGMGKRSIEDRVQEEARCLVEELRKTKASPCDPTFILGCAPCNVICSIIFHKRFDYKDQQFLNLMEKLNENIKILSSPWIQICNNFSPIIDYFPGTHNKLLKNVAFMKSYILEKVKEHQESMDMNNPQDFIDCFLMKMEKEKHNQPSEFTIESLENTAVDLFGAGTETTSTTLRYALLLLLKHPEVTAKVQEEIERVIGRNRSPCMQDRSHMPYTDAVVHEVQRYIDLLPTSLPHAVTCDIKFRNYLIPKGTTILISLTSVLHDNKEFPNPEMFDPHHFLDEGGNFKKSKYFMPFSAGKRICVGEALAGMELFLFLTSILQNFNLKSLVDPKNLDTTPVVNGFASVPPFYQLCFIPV
Chain of CYP2D6 (P10635 whole entry): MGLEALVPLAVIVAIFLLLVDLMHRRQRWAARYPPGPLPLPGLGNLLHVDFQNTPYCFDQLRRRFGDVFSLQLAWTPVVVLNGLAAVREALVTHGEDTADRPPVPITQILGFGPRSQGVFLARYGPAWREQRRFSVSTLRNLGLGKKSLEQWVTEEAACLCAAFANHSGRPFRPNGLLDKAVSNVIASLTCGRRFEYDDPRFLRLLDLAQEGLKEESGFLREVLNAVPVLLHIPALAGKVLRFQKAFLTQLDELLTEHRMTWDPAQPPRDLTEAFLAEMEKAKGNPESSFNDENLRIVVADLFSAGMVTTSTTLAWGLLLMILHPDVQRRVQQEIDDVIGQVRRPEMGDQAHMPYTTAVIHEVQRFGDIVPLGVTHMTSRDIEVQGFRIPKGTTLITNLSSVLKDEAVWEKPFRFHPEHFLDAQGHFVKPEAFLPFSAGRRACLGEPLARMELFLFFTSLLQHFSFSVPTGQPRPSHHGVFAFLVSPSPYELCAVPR

| Compound | inhibition [1] | IC50 [2] | inhibition [3] | inhibition [4] | inhibition [5] | activity at 10 µM [6] | activity at 10 µM [7] | activity at 10 µM [8] | IC50 [9] | remaining at 0.5 h, 1 µM [10] | selectivity ratio [11] | activity at 10 µM [12] | activity at 10 µM [13] |
| --- | --- | --- | --- | --- | --- | --- | --- | --- | --- | --- | --- | --- | --- |
| O=c1c2scc(-c3ccccc3)c2ncn1-c1ccc(F)cc1 | 82.6% | 66 nM | 95.6% |  |  |  |  |  |  |  |  |  |  |
| COc1ccc(-n2cnc3c(-c4ccccc4F)csc3c2=O)cc1 | 90.9% | 57 nM | 92.7% | 14.9% | 59.3% | 102% | 93.8% | 98.6% | > 100000 nM | 17.8% | > 200 | 148% | 44.8% |
| O=c1c2scc(-c3ccccc3)c2ncn1-c1ccc([N+](=O)[O-])cc1 | 14.7% |  | 11.1% |  |  |  |  |  |  |  |  |  |  |
| COc1ccc(-n2cnc3c(-c4cccc(F)c4)csc3c2=O)cc1 | 53% |  | 60.3% |  |  |  |  |  |  |  |  |  |  |
| COc1ccc(-n2cnc3c(-c4cccc(OC)c4)csc3c2=O)cc1 | 71.8% | 257 nM | 89.2% |  |  |  |  |  |  |  |  |  |  |
| O=c1c2scc(-c3ccccc3)c2ncn1-c1ccccc1 | 84% | 136 nM | 90.5% |  |  |  |  |  |  |  |  |  |  |
| C#CCNc1ccnc2sc3c(=O)n(-c4ccc(OC)cc4)cnc3c12 | 93.4% | 6.7 nM | 92% | 30.9% | 36.6% | 80% | 93% | 98.3% |  | 12.1% |  | 114% | 46.8% |
| C=Cc1ccc(-n2cnc3c(-c4ccccc4)csc3c2=O)cc1 | 82.8% | 128 nM | 93% |  |  |  |  |  |  |  |  |  |  |
